Columns and labels:
Ramos [1] = experiment: Antiproliferative activity against human Ramos cells at 40 uM measured after 72 hrs by CCK-8 assay relative to control; type: functional
Outline: (§1)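 Ramos or Raji cells in RPMI-1640 with 10% FBS and 1% penicillin-streptomycin at 37 °C, 5% CO2. Seeded at 2000–3000 cells/well one day before compound addition. Exposure 72 h, then CCK-8 with absorbance at 450 nm. […] Single-point inhibition at 40 µM reported as mean ± standard deviation.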

Ramos [2] = experiment: Antiproliferative activity against human Ramos cells measured after 72 hrs by CCK-8 assay; type: functional, cell-based; outline: as §1
Raji [3] = experiment: Antiproliferative activity against human Raji cells at 40 uM measured after 72 hrs by CCK-8 assay relative to control; type: functional; outline: as §1
Raji [4] = experiment: Antiproliferative activity against human Raji cells measured after 72 hrs by CCK-8 assay; type: functional, cell-based; outline: as §1
Ramos [5] = experiment: Induction of apoptosis in human Ramos cells assessed as viable cells at 5 uM measured after 15 mins by Annexin-V-APC staining-based flow cytometric analysis (reference value: 96.5 %); type: functional
Ramos [6] = experiment: Induction of apoptosis in human Ramos cells assessed as early apoptotic cells at 5 uM measured after 15 mins by Annexin-V-APC staining-based flow cytometric analysis (reference value: 0.14 %); type: functional
Ramos [7] = experiment: Induction of apoptosis in human Ramos cells assessed as late apoptotic cells at 5 uM measured after 15 mins by Annexin-V-APC staining-based flow cytometric analysis (reference value: 1.85 %); type: functional
Ramos [8] = experiment: Induction of apoptosis in human Ramos cells assessed as necrotic cells at 5 uM measured after 15 mins by Annexin-V-APC staining-based flow cytometric analysis (reference value: 1.50 %); type: functional
Raji [9] = experiment: Induction of apoptosis in human Raji cells assessed as viable cells at 5 uM measured after 15 mins by Annexin-V-APC staining-based flow cytometric analysis (reference value: 97.5 %); type: functional
Raji [10] = experiment: Induction of apoptosis in human Raji cells assessed as early apoptotic cells at 5 uM measured after 15 mins by Annexin-V-APC staining-based flow cytometric analysis (reference value: 0.021 %); type: functional
Raji [11] = experiment: Induction of apoptosis in human Raji cells assessed as late apoptotic cells at 5 uM measured after 15 mins by Annexin-V-APC staining-based flow cytometric analysis (reference value: 0.57 %); type: functional
Raji [12] = experiment: Induction of apoptosis in human Raji cells assessed as necrotic cells at 5 uM measured after 15 mins by Annexin-V-APC staining-based flow cytometric analysis (reference value: 1.87 %); type: functional
Ramos [13] = experiment: Cell cycle arrest in human Ramos cells assessed as accumulation at G0/G1 phase at 1 uM measured after 48 hrs by propidium iodide/RNase staining based flow cytometric analysis (reference value: 37.66 %); type: functional
Ramos [14] = experiment: Cell cycle arrest in human Ramos cells assessed as accumulation at S phase at 1 uM measured after 48 hrs by propidium iodide/RNase staining based flow cytometric analysis (reference value: 56.35 %); type: functional
Ramos [15] = experiment: Cell cycle arrest in human Ramos cells assessed as accumulation at G2/M phase at 1 uM measured after 48 hrs by propidium iodide/RNase staining based flow cytometric analysis (reference value: 5.98 %); type: functional
Raji [16] = experiment: Cell cycle arrest in human Raji cells assessed as accumulation at G0/G1 phase at 1 uM measured after 48 hrs by propidium iodide/RNase staining based flow cytometric analysis (reference value: 48.68 %); type: functional
Raji [17] = experiment: Cell cycle arrest in human Raji cells assessed as accumulation at S phase at 1 uM measured after 48 hrs by propidium iodide/RNase staining based flow cytometric analysis (reference value: 33.18 %); type: functional
Raji [18] = experiment: Cell cycle arrest in human Raji cells assessed as accumulation at G2/M phase at 1 uM measured after 48 hrs by propidium iodide/RNase staining based flow cytometric analysis (reference value: 18.14 %); type: functional
Raji [19] = experiment: Potency index, ratio of ibrutinib IC50 to compound IC50 for antiproliferative activity against human Raji cells; type: functional
[20] = molecular target: Tyrosine-protein kinase BTK (Homo sapiens, UniProt Q06187); experiment: Inhibition of human recombinant full length N-terminal His tagged BTK expressed in baculovirus infected Sf9 cells using poly (Glu,Tyr) 4:1 as substrate measured after 60 mins in presence of ATP by ADP-Glo kinase assay
Chain of Tyrosine-protein kinase BTK (Q06187 whole entry): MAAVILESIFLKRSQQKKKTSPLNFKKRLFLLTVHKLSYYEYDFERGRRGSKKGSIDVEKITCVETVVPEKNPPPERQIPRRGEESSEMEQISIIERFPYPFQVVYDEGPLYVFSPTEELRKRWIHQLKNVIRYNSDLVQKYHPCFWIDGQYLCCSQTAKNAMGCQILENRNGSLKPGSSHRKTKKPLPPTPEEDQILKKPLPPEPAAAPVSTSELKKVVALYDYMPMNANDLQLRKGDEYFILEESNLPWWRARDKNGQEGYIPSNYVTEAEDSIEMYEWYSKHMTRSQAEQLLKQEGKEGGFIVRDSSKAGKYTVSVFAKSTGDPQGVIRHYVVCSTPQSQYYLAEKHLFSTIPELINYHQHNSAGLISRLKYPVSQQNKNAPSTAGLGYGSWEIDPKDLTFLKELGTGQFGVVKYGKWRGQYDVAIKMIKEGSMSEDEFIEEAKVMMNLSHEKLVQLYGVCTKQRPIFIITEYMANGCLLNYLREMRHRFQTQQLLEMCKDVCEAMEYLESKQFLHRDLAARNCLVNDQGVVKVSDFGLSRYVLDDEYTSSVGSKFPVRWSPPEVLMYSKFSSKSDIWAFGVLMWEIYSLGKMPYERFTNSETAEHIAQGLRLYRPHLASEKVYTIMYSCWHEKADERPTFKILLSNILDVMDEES

In the case of `C=CC(=O)N1CCC[C@@H](n2nc(-c3ccc(Oc4ccccc4)cc3)c3c(N)ncnc32)C1` [IBRUTINIB], the “inhibition (INH)” value (Ramos [1]) is reported as 81.2%, the IC50 (Ramos [2]) is reported as 14.7 µM and the “inhibition (INH)” value (Raji [3]) is reported as 76.23%. The IC50 (Raji [4]) was 16 µM, the Activity (Ramos [5]) was 89.1% and the Activity (Ramos [6]) was 0.13%. The Activity (Ramos [7]) was 5.88%, the Activity (Ramos [8]) was 4.92% and the Activity (Raji [9]) was 94.8%. The Activity (Raji [10]) was 0.01%, the Activity (Raji [11]) was 1.14% and the Activity (Raji [12]) was 4.01%. The Activity (Ramos [13]) was 68.45%, the Activity (Ramos [14]) was 28.73% and the Activity (Ramos [15]) was 2.81%. It also gave an Activity (Raji [16]) of 70.42%, an Activity (Raji [17]) of 14.66% and an Activity (Raji [18]) of 14.92%.
For `O=C(Nc1cccc(-c2nc(Nc3ccc(N4CCOCC4)cc3)c(C(=O)O)s2)c1)c1ccc(F)cc1`, the “Ratio IC50” value (Raji [19]) was 13, the IC50 [20] was 1.12 µM and the inhibition at 40 µM (Ramos [1]; Homo sapiens, Ramos, 72 h) was 90.5%. For the same compound, the IC50 (Ramos [2]) was 3.51 µM, the inhibition at 40 µM (Raji [3]; Homo sapiens, Raji, 72 h) was 96.4% and the IC50 (Raji [4]) was 1.2 µM.

Source: ChEMBL document CHEMBL4359830, “Discovery and structure-activity relationship of novel diphenylthiazole derivatives as BTK inhibitor with potent activity against B cell lymphoma cell lines” (Eur J Med Chem, 2019)
